# Active and inactive are the calls of the source. No cut-off for these calls is given here.
# How the values were obtained:
# Mus musculus [1] = assay: Induction of glycemic control in diet-induced obese C57BL/6 mouse assessed as reduction in blood glucose level at 30 nmol/kg, sc treated for 40 days administered on every 4 days relative to control; format: functional, organism-based; conditions: time 40.0 day
# Mus musculus [2] = assay: Effect on ALT level in diet-induced obese C57BL/6 mouse at 3 to 100 nmol/kg, sc treated for 40 days administered on every 4 days; format: functional, organism-based; conditions: dose 3-100 nmol/kg, time 40.0 day
# Mus musculus [3] = assay: Induction of glycemic control in db/db mouse assessed as reduction in macrovesicular steatosis in liver at 10 to 30 nmol/kg, sc treated for 8 weeks administered on every 2 days by H and E staining based analysis; format: functional, organism-based; conditions: dose 10-30 nmol/kg
# Outline: (§1)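 After 8 weeks of sc dosing (10 or 30 nmol/kg every 2 days) of db/db mice, liver and iWAT fixed in 4% paraformaldehyde, paraffin-embedded, sectioned and H&E stained; adipocyte area and diameter distributions and liver steatosis, hypertrophy, ballooning scored.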
# Mus musculus [4] = assay: Effect on liver weight in db/db mouse at 10 to 30 nmol/kg, sc treated for 8 weeks administered on every 2 days; format: functional, organism-based; conditions: dose 10-30 nmol/kg
# Outline: (§2)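 db/db mice dosed sc with PBS or 10 or 30 nmol/kg every 2 days for 8 weeks; body weight, food and water intake recorded every 2 days; on day 59 heart, liver, iWAT and BAT excised and weighed; mean ± SEM, ANOVA with multiple comparisons.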
# Mus musculus [5] = assay: Induction of glycemic control in db/db mouse assessed as reduction in polydipsia at 10 to 30 nmol/kg, sc treated for 8 weeks administered on every 2 days; format: functional, organism-based; conditions: dose 10-30 nmol/kg; outline: as §2
# Mus musculus [6] = assay: Induction of glycemic control in db/db mouse assessed as reduction in blood glucose level at 1 to 100 nmol/kg, sc measured upto 120 hrs; format: functional, organism-based
# Outline: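 db/db mice, three per dose group, got a single sc dose of 1, 3, 10, 30 or 100 nmol/kg, with a PBS control. Blood glucose was measured before dosing and at multiple time points after. EC50 was derived from the dose–response profiles by nonlinear regression. Mean ± SEM.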
# Mus musculus [7] = assay: Induction of glycemic control in diet-induced obese C57BL/6 mouse assessed as decrease in total cholesterol level at 100 nmol/kg, sc treated for 40 days administered on every 4 days; format: functional, organism-based; conditions: time 40.0 day
# Outline: (§3)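 Male C57BL/6 mice fed 45% kcal fat diet from 6 to 18–20 weeks old, kept on diet, given sc PBS (100 μL) or 3–100 nmol/kg every 4 days for 40 days; glucose monitored; body weight, composition, blood chemistry and H&E histology of fixed liver and iWAT assessed post-treatment.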
# Pancreatic islet = assay: Induction of insulin secretion in C57BL6/J mouse pancreatic islet at 10 to 100 nM incubated for 24 hrs in presence of 2.5 mM glucose by ELISA; format: functional, cell-based; conditions: dose 10-100 nM
# Mus musculus [8] = assay: Induction of glycemic control in db/db mouse assessed as reduction in proportion of iWAT weight to total body weight at 10 to 30 nmol/kg, sc treated for 8 weeks administered on every 2 days; format: functional, organism-based; conditions: dose 10-30 nmol/kg; outline: as §2
# Mus musculus [9] = assay: Induction of glycemic control in diet-induced obese C57BL/6 mouse assessed as reduction in fat mass at 3 to 100 nmol/kg, sc treated for 40 days administered on every 4 days; format: functional, organism-based; conditions: dose 3-100 nmol/kg, time 40.0 day; outline: as §3
# Mus musculus [10] = assay: Effect on heart weight in db/db mouse at 10 to 30 nmol/kg, sc treated for 8 weeks administered on every 2 days; format: functional, organism-based; conditions: dose 10-30 nmol/kg; outline: as §2
# Mus musculus [11] = assay: Induction of glycemic control in diet-induced obese C57BL/6 mouse assessed as increase in proportion of small adipocytes at 3 to 100 nmol/kg, sc treated for 40 days administered on every 4 days by H and E staining based analysis; format: functional, organism-based; conditions: dose 3-100 nmol/kg, time 40.0 day; outline: as §3
# Mus musculus [12] = assay: Induction of glycemic control in db/db mouse assessed as reduction in blood glucose level at 30 nmol/kg, sc measured after 48 hrs; format: functional, organism-based
# Mus musculus [13] = assay: Induction of glycemic control in diet-induced obese C57BL/6 mouse assessed as increase in lean mass at 3 to 100 nmol/kg, sc treated for 40 days administered on every 4 days; format: functional, organism-based; conditions: dose 3-100 nmol/kg, time 40.0 day; outline: as §3
# Mus musculus [14] = assay: Inhibition of fatty liver in GAN-DIO-NASH C57BL/6JNarl mouse assessed as improvement in liver health at 30 nmol/kg, sc qd for 70 days; format: functional, organism-based; conditions: time 70.0 day
# Outline: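 Male GAN-DIO-NASH mice on GAN diet dosed daily with PBS or 5–30 nmol/kg for 10 weeks; body weight, fat mass and ALT on days 0 and 70, liver H&E at 20×, liver triglycerides post-treatment; mean ± SEM, ANOVA or Student's t test.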
# Mus musculus [15] = assay: Blood glucose lowering effect in db/db mouse assessed as blood glucose level at 30 nmol/kg, sc treated for 8 weeks administered on every 2 days (reference value: 17 to 30 mmol/L); format: functional
# Mus musculus [16] = assay: Induction of glycemic control in db/db mouse assessed as reduction in large lipid droplets in liver at 10 to 30 nmol/kg, sc treated for 8 weeks administered on every 2 days by H and E staining based analysis; format: functional, organism-based; conditions: dose 10-30 nmol/kg; outline: as §1
# Mus musculus [17] = assay: Induction of glycemic control in db/db mouse assessed as reduction in polyphagia at 10 to 30 nmol/kg, sc treated for 8 weeks administered on every 2 days; format: functional, organism-based; conditions: dose 10-30 nmol/kg; outline: as §2
# Mus musculus [18] = assay: Effect on brown adipose tissue weight in db/db mouse at 10 to 30 nmol/kg, sc treated for 8 weeks administered on every 2 days; format: functional, organism-based; conditions: dose 10-30 nmol/kg; outline: as §2
# Mus musculus [19] = assay: Induction of glycemic control in db/db mouse assessed as reduction in hepatocyte ballooning at 10 to 30 nmol/kg, sc treated for 8 weeks administered on every 2 days by H and E staining based analysis; format: functional, organism-based; conditions: dose 10-30 nmol/kg; outline: as §1
# Mus musculus [20] = assay: Induction of glycemic control in diet-induced obese C57BL/6 mouse assessed as decrease in proportion of large adipocytes at 3 to 100 nmol/kg, sc treated for 40 days administered on every 4 days by H and E staining based analysis; format: functional, organism-based; conditions: dose 3-100 nmol/kg, time 40.0 day; outline: as §3
# Mus musculus [21] = assay: Induction of glycemic control in db/db mouse assessed as reduction in microvesicular steatosis in liver at 10 to 30 nmol/kg, sc treated for 8 weeks administered on every 2 days by H and E staining based analysis; format: functional, organism-based; conditions: dose 10-30 nmol/kg; outline: as §1
# Mus musculus [22] = assay: Induction of glycemic control in db/db mouse assessed as reduction in […] in liver at 10 to 30 nmol/kg, sc treated for 8 weeks administered on every 2 days by H and E staining based analysis; format: functional, organism-based; conditions: dose 10-30 nmol/kg
# Mus musculus [23] = assay: Induction of glycemic control in db/db mouse assessed as reduction in blood glucose level administered subcutaneously measured upto 120 hrs; format: functional, organism-based; conditions: dose 1-100 nmol/kg, route sc
# [24] = target: T1, Glucagon-like peptide 1 receptor (Homo sapiens, UniProt P43220); assay: Agonist activity at GLP-1 receptor (unknown origin) overexpressed in CHO-K1 cells assessed as cAMP production incubated for 30 mins in presence of HSA by HitHunter cAMP assay; format: functional, cell-based
# [25] = target: T1, Glucagon-like peptide 1 receptor; assay: Agonist activity at GLP-1 receptor (unknown origin) overexpressed in CHO-K1 cells assessed as cAMP production incubated for 30 mins by HitHunter cAMP assay; format: functional, cell-based
# Albumin = Albumin (Homo sapiens, UniProt P02768); assay: Binding affinity to CM5-chip immobilized human serum albumin assessed as fold change in equilibrium association constant by SPR analysis relative to semaglutide
# Sequence of Albumin (P02768 whole entry): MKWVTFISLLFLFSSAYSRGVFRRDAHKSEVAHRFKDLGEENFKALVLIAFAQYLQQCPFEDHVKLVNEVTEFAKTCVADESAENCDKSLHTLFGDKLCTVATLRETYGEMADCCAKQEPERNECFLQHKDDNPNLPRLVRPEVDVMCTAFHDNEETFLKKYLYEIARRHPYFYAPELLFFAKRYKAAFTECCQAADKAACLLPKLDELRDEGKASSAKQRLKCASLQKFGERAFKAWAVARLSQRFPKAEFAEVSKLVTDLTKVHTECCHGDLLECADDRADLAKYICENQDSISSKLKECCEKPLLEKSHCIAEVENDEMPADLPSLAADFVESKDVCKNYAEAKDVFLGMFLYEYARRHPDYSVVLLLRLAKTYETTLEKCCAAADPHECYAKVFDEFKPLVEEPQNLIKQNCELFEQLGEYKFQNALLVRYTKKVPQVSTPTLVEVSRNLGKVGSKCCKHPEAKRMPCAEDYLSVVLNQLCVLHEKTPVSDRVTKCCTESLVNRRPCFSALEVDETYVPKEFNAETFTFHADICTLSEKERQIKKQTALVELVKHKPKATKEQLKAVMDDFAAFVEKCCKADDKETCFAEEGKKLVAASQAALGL
# T1 sequence (P43220 whole entry): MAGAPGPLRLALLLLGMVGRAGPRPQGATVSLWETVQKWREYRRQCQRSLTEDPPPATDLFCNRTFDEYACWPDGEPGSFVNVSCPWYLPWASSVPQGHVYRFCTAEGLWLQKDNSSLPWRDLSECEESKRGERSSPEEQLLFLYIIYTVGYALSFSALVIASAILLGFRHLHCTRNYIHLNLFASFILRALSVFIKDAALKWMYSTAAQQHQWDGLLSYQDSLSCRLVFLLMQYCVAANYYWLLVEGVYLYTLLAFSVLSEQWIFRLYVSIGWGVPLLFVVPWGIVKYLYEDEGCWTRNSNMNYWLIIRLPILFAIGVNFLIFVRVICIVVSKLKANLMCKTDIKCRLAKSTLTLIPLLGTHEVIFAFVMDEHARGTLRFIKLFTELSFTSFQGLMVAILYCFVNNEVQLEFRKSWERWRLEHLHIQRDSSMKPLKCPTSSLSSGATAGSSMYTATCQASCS
smiles,measurement,setting,value
CC[C@H](C)[C@H](NC(=O)[C@H](Cc1ccccc1)NC(=O)[C@H](CCC(=O)O)NC(=O)[C@H](CCCCNC(=O)COCCOCCNC(=O)COCCOCCNC(=O)CC[C@H](NC(=O)CCCCCCCCCCCCCCCCC(=O)O)C(=O)O)NC(=O)[C@H](C)NC(=O)[C@H](C)NC(=O)[C@H](CCC(N)=O)NC(=O)CNC(=O)[C@H](CCC(=O)O)NC(=O)[C@H](CC(C)C)NC(=O)[C@H](Cc1ccc(O)cc1)NC(=O)[C@H](CO)NC(=O)[C@H](CO)NC(=O)[C@@H](NC(=O)[C@H](CC(=O)O)NC(=O)[C@H](CO)NC(=O)[C@@H](NC(=O)[C@H](Cc1ccccc1)NC(=O)[C@@H](NC(=O)CNC(=O)[C@H](CCC(=O)O)NC(=O)C(C)(C)NC(=O)[C@@H](N)Cc1cnc[nH]1)[C@@H](C)O)[C@@H](C)O)C(C)C)C(=O)N[C@@H](C)C(=O)N[C@@H](Cc1c[nH]c2ccccc12)C(=O)N[C@@H](CC(C)C)C(=O)N[C@H](C(=O)N[C@@H](CCCNC(=N)N)C(=O)NCC(=O)N[C@@H](CCCNC(=N)N)C(=O)NCC(=O)O)C(C)C,Activity,Mus musculus [1],inactive
same,Activity,Mus musculus [2],No effect
same,Activity,Mus musculus [3],Active
same,Activity,Mus musculus [4],No effect
same,Activity,Mus musculus [5],Active
same,EC50,Mus musculus [6],9.24 nM
same,Activity,Mus musculus [7],Active
same,Activity,Pancreatic islet,inactive
same,Activity,Mus musculus [8],Active
same,Activity,Mus musculus [9],inactive
same,Activity,Mus musculus [10],No effect
same,Activity,Mus musculus [11],inactive
same,Activity,Mus musculus [12],inactive
same,Activity,Mus musculus [13],inactive
same,inhibition,Mus musculus [14],Active
same,Activity,Mus musculus [15],17.7 mmol/L
same,Activity,Mus musculus [16],Active
same,Activity,Mus musculus [17],Active
same,Activity,Mus musculus [18],No effect
same,Activity,Mus musculus [19],Active
same,Activity,Mus musculus [20],inactive
same,Activity,Mus musculus [21],Active
same,Activity,Mus musculus [22],Active
same,Activity,Mus musculus [23],Dose-dependent-effect
CCCCCCCCCCCCCCCC(=O)N[C@@H](CCC(=O)NCCCC[C@@H](NC(=O)CCOCCOCCOCCOCCNC(=O)CCc1cn(CC(=O)N[C@@H](CCC(=O)NCCCC[C@H](NC(=O)[C@H](C)NC(=O)[C@H](C)NC(=O)[C@H](CCC(N)=O)NC(=O)CNC(=O)[C@H](CCC(=O)O)NC(=O)[C@H](CC(C)C)NC(=O)[C@H](Cc2ccc(O)cc2)NC(=O)[C@H](CO)NC(=O)[C@H](CO)NC(=O)[C@@H](NC(=O)[C@H](CC(=O)O)NC(=O)[C@H](CO)NC(=O)[C@@H](NC(=O)[C@H](Cc2ccccc2)NC(=O)[C@@H](NC(=O)CNC(=O)[C@H](CCC(=O)O)NC(=O)C(C)(C)NC(=O)[C@@H](N)Cc2cnc[nH]2)[C@@H](C)O)[C@@H](C)O)C(C)C)C(=O)N[C@@H](CCC(=O)O)C(=O)N[C@@H](Cc2ccccc2)C(=O)N[C@H](C(=O)N[C@@H](C)C(=O)N[C@@H](Cc2c[nH]c3ccccc23)C(=O)N[C@@H](CC(C)C)C(=O)N[C@H](C(=O)N[C@@H](CCCNC(=N)N)C(=O)NCC(=O)N[C@@H](CCCNC(=N)N)C(=O)NCC(=O)O)C(C)C)[C@@H](C)CC)C(=O)O)nn1)C(=O)NCCOCCOCCOCCOCCC(=O)N[C@H](CCCCNC(=O)CC[C@@H](NC(=O)CCCCCCCCCCCCCCCCC(=O)O)C(=O)O)C(=O)O)C(=O)O,EC50,[24],43.3 nM
same,EC50,[25],0.92 nM
CCCCCCCCCCCCCCCC(=O)N[C@@H](CCC(=O)NCCCC[C@H](NC(=O)CCOCCOCCOCCOCCNC(=O)CCc1cn(CC(=O)N[C@@H](CCC(=O)NCCCC[C@H](NC(=O)[C@H](C)NC(=O)[C@H](C)NC(=O)[C@H](CCC(N)=O)NC(=O)CNC(=O)[C@H](CCC(=O)O)NC(=O)[C@H](CC(C)C)NC(=O)[C@H](Cc2ccc(O)cc2)NC(=O)[C@H](CO)NC(=O)[C@H](CO)NC(=O)[C@@H](NC(=O)[C@H](CC(=O)O)NC(=O)[C@H](CO)NC(=O)[C@@H](NC(=O)[C@H](Cc2ccccc2)NC(=O)[C@@H](NC(=O)CNC(=O)[C@H](CCC(=O)O)NC(=O)[C@H](C)NC(=O)[C@@H](N)Cc2cnc[nH]2)[C@@H](C)O)[C@@H](C)O)C(C)C)C(=O)N[C@@H](CCC(=O)O)C(=O)N[C@@H](Cc2ccccc2)C(=O)N[C@H](C(=O)N[C@@H](C)C(=O)N[C@@H](Cc2c[nH]c3ccccc23)C(=O)N[C@@H](CC(C)C)C(=O)N[C@H](C(=O)N[C@@H](CCCNC(=N)N)C(=O)NCC(=O)N[C@@H](CCCNC(=N)N)C(=O)NCC(=O)O)C(C)C)[C@@H](C)CC)C(=O)O)nn1)C(=O)NCCOCCOCCOCCOCCC(=O)N[C@@H](CCCCNC(=O)CC[C@H](NC(=O)CCCCCCCCCCCCCCC)C(=O)O)C(=O)OC)C(=O)O,fold change (FC),Albumin,8
